In publication PMC3461162 (British Journal of Cancer, 2012):
“And” between values parts separate entries of the source, which are not always exact repeats. Identical values can stand only once.

Assay: Phase I dose-escalation safety and tolerability: adverse events, DLTs, MTD
Type: in vivo, human
Method in brief: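 Multicentre, open-label, dose-escalation study. A single oral dose on day 1 was followed one week later by continuous twice-daily dosing, starting at 10 mg. The first three cohorts got solution, later cohorts tablets. AEs were graded by CTC v3.0 from consent to 30 days after stopping. DLT: a CTC grade 3 AE, or a laboratory abnormality with clinical signs, within 42 days (extended from 35). MTD: last dose below the non-tolerated dose.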

[1] = 10 mg BID solution (n=5), CTCAE grade 1–2
[2] = 10 mg BID solution (n=5), CTCAE grade ⩾3
[3] = 20 mg BID solution (n=3), CTCAE grade 1–2
[4] = 20 mg BID solution (n=3), CTCAE grade ⩾3
[5] = 40 mg BID solution (n=6), CTCAE grade 1–2
[6] = 40 mg BID solution (n=6), CTCAE grade ⩾3
[7] = 40 mg BID tablet (n=7), CTCAE grade 1–2
[8] = 40 mg BID tablet (n=7), CTCAE grade ⩾3
[9] = 60 mg BID tablet (n=7), CTCAE grade 1–2
[10] = 60 mg BID tablet (n=7), CTCAE grade ⩾3
[11] = 90 mg BID tablet (n=11), CTCAE grade 1–2

COc1ccc(-c2ccc3c(N4CCOC[C@@H]4C)nc(N4CCOC[C@@H]4C)nc3n2)cc1CO [AZD8055]
Fatigue: patients with AZD8055-related AE, n (%) [1]: 1 (20) % | Hyperglycaemia: patients with AZD8055-related AE, n (%) [1]: 0% | Increased ALT: patients with AZD8055-related AE, n (%) [1]: 1 (20) % | Increased AST: patients with AZD8055-related AE, n (%) [1]: 1 (20) % | Increased GGT: patients with AZD8055-related AE, n (%) [1]: 0% | Nausea: patients with AZD8055-related AE, n (%) [1]: 2 (40) % | Stomatitis: patients with AZD8055-related AE, n (%) [1]: 0% | Fatigue: patients with AZD8055-related AE, n (%) [2]: 0% | Hyperglycaemia: patients with AZD8055-related AE, n (%) [2]: 0% | Increased ALT: patients with AZD8055-related AE, n (%) [2]: 0% | Increased AST: patients with AZD8055-related AE, n (%) [2]: 0% | Increased GGT: patients with AZD8055-related AE, n (%) [2]: 0% | Nausea: patients with AZD8055-related AE, n (%) [2]: 0% | Stomatitis: patients with AZD8055-related AE, n (%) [2]: 0% | Fatigue: patients with AZD8055-related AE, n (%) [3]: 0% | Hyperglycaemia: patients with AZD8055-related AE, n (%) [3]: 0% | Increased ALT: patients with AZD8055-related AE, n (%) [3]: 0% | Increased AST: patients with AZD8055-related AE, n (%) [3]: 0% | Increased GGT: patients with AZD8055-related AE, n (%) [3]: 0% | Nausea: patients with AZD8055-related AE, n (%) [3]: 1 (33) % | Stomatitis: patients with AZD8055-related AE, n (%) [3]: 1 (33) % | Fatigue: patients with AZD8055-related AE, n (%) [4]: 0% | Hyperglycaemia: patients with AZD8055-related AE, n (%) [4]: 0% | Increased ALT: patients with AZD8055-related AE, n (%) [4]: 1 (33) % | Increased AST: patients with AZD8055-related AE, n (%) [4]: 1 (33) % | Increased GGT: patients with AZD8055-related AE, n (%) [4]: 0% | Nausea: patients with AZD8055-related AE, n (%) [4]: 0% | Stomatitis: patients with AZD8055-related AE, n (%) [4]: 0% | Patients with DLT (grade 3 rise in transaminases) (40 mg BID solution): 1 | Fatigue: patients with AZD8055-related AE, n (%) [5]: 2 (33) % | Hyperglycaemia: patients with AZD8055-related AE, n (%) [5]: 0% | Increased ALT: patients with AZD8055-related AE, n (%) [5]: 0% | Increased AST: patients with AZD8055-related AE, n (%) [5]: 0% | Increased GGT: patients with AZD8055-related AE, n (%) [5]: 1 (17) % | Nausea: patients with AZD8055-related AE, n (%) [5]: 0% | Stomatitis: patients with AZD8055-related AE, n (%) [5]: 1 (17) % | Fatigue: patients with AZD8055-related AE, n (%) [6]: 0% | Hyperglycaemia: patients with AZD8055-related AE, n (%) [6]: 0% | Increased ALT: patients with AZD8055-related AE, n (%) [6]: 1 (17) % | Increased AST: patients with AZD8055-related AE, n (%) [6]: 1 (17) % | Increased GGT: patients with AZD8055-related AE, n (%) [6]: 0% | Nausea: patients with AZD8055-related AE, n (%) [6]: 0% | Stomatitis: patients with AZD8055-related AE, n (%) [6]: 0% | Fatigue: patients with AZD8055-related AE, n (%) [7]: 1 (14) % | Hyperglycaemia: patients with AZD8055-related AE, n (%) [7]: 1 (14) % | Increased ALT: patients with AZD8055-related AE, n (%) [7]: 0% | Increased AST: patients with AZD8055-related AE, n (%) [7]: 0% | Increased GGT: patients with AZD8055-related AE, n (%) [7]: 0% | Nausea: patients with AZD8055-related AE, n (%) [7]: 1 (14) % | Stomatitis: patients with AZD8055-related AE, n (%) [7]: 0% | Fatigue: patients with AZD8055-related AE, n (%) [8]: 0% | Hyperglycaemia: patients with AZD8055-related AE, n (%) [8]: 0% | Increased ALT: patients with AZD8055-related AE, n (%) [8]: 1 (14) % | Increased AST: patients with AZD8055-related AE, n (%) [8]: 0% | Increased GGT: patients with AZD8055-related AE, n (%) [8]: 0% | Nausea: patients with AZD8055-related AE, n (%) [8]: 0% | Stomatitis: patients with AZD8055-related AE, n (%) [8]: 0% | Fatigue: patients with AZD8055-related AE, n (%) [9]: 1 (14) % | Hyperglycaemia: patients with AZD8055-related AE, n (%) [9]: 0% | Increased ALT: patients with AZD8055-related AE, n (%) [9]: 1 (14) % | Increased AST: patients with AZD8055-related AE, n (%) [9]: 1 (14) % | Increased GGT: patients with AZD8055-related AE, n (%) [9]: 1 (14) % | Nausea: patients with AZD8055-related AE, n (%) [9]: 0% | Stomatitis: patients with AZD8055-related AE, n (%) [9]: 0% | Fatigue: patients with AZD8055-related AE, n (%) [10]: 0% | Hyperglycaemia: patients with AZD8055-related AE, n (%) [10]: 0% | Increased ALT: patients with AZD8055-related AE, n (%) [10]: 0% | Increased AST: patients with AZD8055-related AE, n (%) [10]: 1 (14) % | Increased GGT: patients with AZD8055-related AE, n (%) [10]: 1 (14) % | Nausea: patients with AZD8055-related AE, n (%) [10]: 0% | Stomatitis: patients with AZD8055-related AE, n (%) [10]: 0% | Patients with DLT (grade 3 rise in transaminases) (90 mg BID tablet): 1 and 1/9 | Fatigue: patients with AZD8055-related AE, n (%) [11]: 1 (9) % | Hyperglycaemia: patients with AZD8055-related AE, n (%) [11]: 3 (27) % | Increased ALT: patients with AZD8055-related AE, n (%) [11]: 2 (18) % | Increased AST: patients with AZD8055-related AE, n (%) [11]: 1 (9) %
